According to paper PMC6702078 (Biochemical pharmacology, 2019):

Tests used:
[1] = test system: PSA expression; assay: PSA expression by Western blot in LNCaP expressing AR-V7; format: cell-based, human; settings: LNCaP stably expressing AR-V7, 10μM, 24 hrs
In short: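 Cells were lysed in 1x SDS sample buffer (1 × 10^7 cells/ml) and boiled 5 min. PSA and AR levels were assessed by SDS-PAGE and Western blot.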

[2] = test system: androgen-dependent LNCaP PC cells; assay: Cell viability; format: cell-based, human; settings: for effect on viability: escalating concentrations, 96 hours (Fig.5C); for IC20 / IC50 / IC70 / IC90: Homo sapiens, 96 h; for IC20: read-out: ED20; for IC50: read-out: ED50; for IC70: read-out: ED70; for IC90: read-out: ED90
[3] = test system: castration-resistant DU-145 PC cells; assay: Cell viability; format: cell-based, human; settings: for effect on viability: DU-145, escalating concentrations, 96 hours (Fig.5E); for ED20 / ED50 / ED70 / ED90: DU-145, 96 hours, CellTiter Blue
[4] = test system: AR transcriptional activity; assay: AR luciferase reporter assay in LNCaP with R1881; format: cell-based, human; settings: R1881 2.5nM, 8 hrs
[5] = test system: PARP1 enzymatic activity in PC cells; assay: PARP-1 inhibitory assay in human cell culture; format: cell-based
In short: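 Graded doses of test compound were added in complete medium for 24 or 48 h. Cells were lysed in SDS sample buffer at 1 × 10^7 cells/ml and boiled 5 min. Poly(ADP-ribose) was assessed by SDS-PAGE and Western blot with mouse anti-pADPr (1:500).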

[6] = test system: castration-resistant PC-3 PC cells; assay: Cell viability; format: cell-based, human; settings: for effect on viability: PC-3, escalating concentrations, 96 hours (Fig.5D); for IC20 / IC50 / IC70 / IC90: Homo sapiens, 96 h; for IC20: read-out: ED20; for IC50: read-out: ED50; for IC70: read-out: ED70; for IC90: read-out: ED90
[7] = Mouse plasma stability; format: in vitro ADME; settings: for half-life at 1 μM: male, C57BL/6, mouse, pH 7.4
[8] = biological target: hCYP2C9 (Homo sapiens, UniProt P11712); assay: Cytochrome P450 inhibition CYP2C9; format: in vitro ADME
Chain of hCYP2C9 (P11712 whole entry): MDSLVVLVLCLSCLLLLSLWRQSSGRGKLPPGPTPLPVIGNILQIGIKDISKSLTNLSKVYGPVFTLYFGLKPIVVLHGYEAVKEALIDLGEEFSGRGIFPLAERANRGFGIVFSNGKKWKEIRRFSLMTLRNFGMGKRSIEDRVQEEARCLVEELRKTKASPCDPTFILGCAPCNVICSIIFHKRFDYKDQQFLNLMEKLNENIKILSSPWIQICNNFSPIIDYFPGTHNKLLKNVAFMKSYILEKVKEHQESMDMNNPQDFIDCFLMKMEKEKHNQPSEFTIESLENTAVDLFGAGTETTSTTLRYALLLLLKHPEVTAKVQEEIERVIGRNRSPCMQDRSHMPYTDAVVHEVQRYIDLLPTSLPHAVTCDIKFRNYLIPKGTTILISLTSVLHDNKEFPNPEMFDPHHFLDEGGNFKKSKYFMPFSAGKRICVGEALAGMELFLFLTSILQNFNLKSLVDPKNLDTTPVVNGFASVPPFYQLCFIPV

[9] = biological target: PARP-1 (Homo sapiens, UniProt P09874); assay: PARP-1 activity assay in cell free system; format: biochemical; settings: inhibitors at 10μM; pADPr Western blot and colorimetric assay (Fig.4C-D)
Chain of PARP-1 (P09874 whole entry): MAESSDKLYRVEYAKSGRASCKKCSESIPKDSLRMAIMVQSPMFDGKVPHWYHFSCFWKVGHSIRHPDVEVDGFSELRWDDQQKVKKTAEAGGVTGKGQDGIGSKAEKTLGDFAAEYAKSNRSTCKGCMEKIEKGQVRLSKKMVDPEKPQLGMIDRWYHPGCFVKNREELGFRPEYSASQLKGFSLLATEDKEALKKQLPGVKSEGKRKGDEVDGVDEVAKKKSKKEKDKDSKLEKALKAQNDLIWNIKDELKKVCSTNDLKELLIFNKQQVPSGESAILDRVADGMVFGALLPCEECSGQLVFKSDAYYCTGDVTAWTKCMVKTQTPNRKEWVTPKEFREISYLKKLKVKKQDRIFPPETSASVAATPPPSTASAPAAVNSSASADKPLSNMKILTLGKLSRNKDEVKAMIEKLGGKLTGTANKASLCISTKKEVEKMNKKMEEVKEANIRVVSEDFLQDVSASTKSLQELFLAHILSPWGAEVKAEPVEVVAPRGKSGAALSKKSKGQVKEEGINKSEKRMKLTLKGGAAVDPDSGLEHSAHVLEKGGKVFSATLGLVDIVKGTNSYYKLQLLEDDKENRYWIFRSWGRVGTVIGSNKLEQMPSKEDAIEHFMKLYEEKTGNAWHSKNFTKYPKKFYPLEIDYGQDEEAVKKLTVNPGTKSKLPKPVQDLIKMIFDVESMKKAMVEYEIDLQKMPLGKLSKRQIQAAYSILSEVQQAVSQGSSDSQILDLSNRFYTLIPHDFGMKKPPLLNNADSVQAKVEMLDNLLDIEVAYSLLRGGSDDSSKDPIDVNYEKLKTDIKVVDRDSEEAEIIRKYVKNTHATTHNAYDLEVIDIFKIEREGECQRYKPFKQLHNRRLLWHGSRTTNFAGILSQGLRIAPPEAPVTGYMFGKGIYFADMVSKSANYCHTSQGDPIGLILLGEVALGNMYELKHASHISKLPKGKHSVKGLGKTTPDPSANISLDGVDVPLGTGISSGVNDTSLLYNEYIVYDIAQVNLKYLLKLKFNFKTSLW
In short: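 Commercial PARP-1 enzyme was activated by either H4 histone or endonuclease-digested plasmid DNA, with NAD and inhibitor or water, in PARP-1 reaction buffer (Tris pH 8.0, MgCl2, Triton X-100). Reactions ran 30 min at room temperature. pADPr was detected by SDS-PAGE and anti-pADPr Western blot, relative to DMSO-treated mixtures. Inhibitors were tested at 10 μM.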

[10] = Mouse liver microsome stability; format: in vitro ADME; settings: male, CD-1, mouse, liver microsomes, pH 7.4
[11] = Kinetic aqueous solubility in PBS; format: physicochemical; settings: phosphate buffered saline, pH 7.4, aqueous buffer, kinetic from dmso stock
[12] = Human liver microsome stability; format: in vitro ADME; settings: both, liver microsomes, pH 7.4
[13] = biological target: hCYP2D6 (Homo sapiens, UniProt P10635); assay: Cytochrome P450 inhibition CYP2D6; format: in vitro ADME
Chain of hCYP2D6 (P10635 whole entry): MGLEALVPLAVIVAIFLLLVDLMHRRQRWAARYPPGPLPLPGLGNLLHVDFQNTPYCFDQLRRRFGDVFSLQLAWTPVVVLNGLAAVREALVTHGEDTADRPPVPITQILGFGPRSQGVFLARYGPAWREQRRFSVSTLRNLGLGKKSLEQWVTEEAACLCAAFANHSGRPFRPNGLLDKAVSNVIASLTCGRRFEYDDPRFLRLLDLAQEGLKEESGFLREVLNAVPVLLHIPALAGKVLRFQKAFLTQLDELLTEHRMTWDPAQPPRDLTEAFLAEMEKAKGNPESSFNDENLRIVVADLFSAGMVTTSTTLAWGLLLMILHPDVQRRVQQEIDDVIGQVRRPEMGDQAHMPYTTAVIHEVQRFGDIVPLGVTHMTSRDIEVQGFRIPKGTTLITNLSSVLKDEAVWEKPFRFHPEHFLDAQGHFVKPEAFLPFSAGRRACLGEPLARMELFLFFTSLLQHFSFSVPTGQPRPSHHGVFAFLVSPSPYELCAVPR

[14] = biological target: hCYP3A4 (Homo sapiens, UniProt P08684); assay: Cytochrome P450 inhibition CYP3A4; format: in vitro ADME
Chain of hCYP3A4 (P08684 whole entry): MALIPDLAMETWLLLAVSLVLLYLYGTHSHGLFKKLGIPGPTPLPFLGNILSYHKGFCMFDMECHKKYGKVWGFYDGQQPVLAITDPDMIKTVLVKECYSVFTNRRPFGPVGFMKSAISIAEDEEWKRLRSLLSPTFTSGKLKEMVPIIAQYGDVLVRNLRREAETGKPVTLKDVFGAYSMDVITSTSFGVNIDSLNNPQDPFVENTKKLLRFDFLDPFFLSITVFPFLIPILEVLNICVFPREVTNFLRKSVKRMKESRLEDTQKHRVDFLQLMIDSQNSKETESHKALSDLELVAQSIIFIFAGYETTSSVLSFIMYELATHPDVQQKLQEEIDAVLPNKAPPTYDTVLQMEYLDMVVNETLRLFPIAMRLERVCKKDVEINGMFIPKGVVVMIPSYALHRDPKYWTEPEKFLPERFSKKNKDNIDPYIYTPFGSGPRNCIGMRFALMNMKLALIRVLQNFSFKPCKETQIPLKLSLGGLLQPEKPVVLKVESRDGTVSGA

[15] = test system: AR transcriptional activity; assay: AR luciferase reporter assay in LNCaP expressing AR-V7; format: cell-based, human; settings: LNCaP stably expressing AR-V7, luciferase, 8 hrs
[16] = test system: LNCaP expressing both wild-type and constitutively active AR splice variant AR-V7; assay: Cell viability; format: cell-based, human; settings: LNCaP AR-V7, 96 hours, CellTiter Blue, XLfit

Compound: CNC(=O)c1ccc(N2C(=S)N(c3ccc(C#N)c(C(F)(F)F)c3)C(=O)C2(C)C)cc1F [Enzalutamide]
- effect on PSA expression [1]: negligible inhibitory effect

Compound: Cl.O=C(CN1CCCCC1)OC1CCCCCCCCCCC1 [FC-7218, Cyclododecyl 2-(piperidin-1-yl)acetate hydrochloride]
- effect on viability [2]: no significant effect
- effect on viability [3]: no significant effect
- effect on R1881-mediated AR transcriptional activity [4]: only weak inhibitory effects
- effect on the PARP1 enzymatic activity in PC cells [5]: insignificant effect
- effect on viability [6]: no significant effect

Compound: Cl.O=C(CN1CCCCC1)NC1CCCCCCCCCCC1 [FC-7219, N-cyclododecyl-2-(piperidin-1-yl)acetamide hydrochloride]
- effect on viability [2]: no significant effect
- effect on viability [3]: no significant effect
- effect on R1881-mediated AR transcriptional activity [4]: only weak inhibitory effects
- effect on the PARP1 enzymatic activity in PC cells [5]: insignificant effect
- effect on viability [6]: no significant effect

Compound: C[N+]1(CC(=O)NC2CCCCCCCCCCC2)CCCCC1.[I-] [FC-7220, 1-[(Cyclododecylcarbamoyl)methyl]-1-methylpiperidin-1-ium iodide]
- half-life at 1 μM ([7]; mouse plasma): > 240 min
- IC50 [8]: > 10 µM
- PARP-1 inhibitory activity in cell free system [9]: reduced anti-PARP-1 activity
- IC20 [2]: 5.1 µM
- IC50 [2]: 15.2 µM
- IC70 [2]: 29.4 µM
- IC90 [2]: 84.2 µM
- remaining at 1 h, 1 μM [10]: 101%
- ED20 [3]: 10.0 µM
- ED50 [3]: 37.2 µM
- ED70 [3]: 82.7 µM
- ED90 [3]: 296.1 µM
- solubility at 90 min [11]: 191 µM
- effect on R1881-mediated AR transcriptional activity [4]: only weak inhibitory effects
- IC20 [6]: 9.6 µM
- IC50 [6]: 36.8 µM
- IC70 [6]: 83.7 µM
- IC90 [6]: 310 µM
- half-life at 1 μM [12]: 1.6 min
- microsomal CLint at 1 μM [12]: 850 µL/min/mg
- remaining at 1 h, 1 μM [12]: 100%
- IC50 [13]: 2.37 µM
- IC50 [14]: 1.93 µM

Compound: O=C(CN1CCC1)OC1CCCCCCCCCCC1 [MC-270008, Cyclododecyl 2-(azetidin-1-yl)acetate]
- PARP-1 inhibitory activity in cell free system [9]: diminished capacity to inhibit PARP-1
- effect on the PARP1 enzymatic activity in PC cells [5]: insignificant effect

Compound: C[N+]1(CC(=O)OC2CCCCCCCCCCC2)CCCC1.[I-] [MC-270016, 1-(2-(Cyclododecyloxy)-2-oxoethyl)-1-methylpyrrolidin-1-ium iodide]
- half-life at 1 μM ([7]; mouse plasma): 57.2 min
- IC50 [8]: > 10 µM
- IC20 [2]: 0.9 µM
- IC50 [2]: 3 µM
- IC70 [2]: 6.1 µM
- IC90 [2]: 19.4 µM
- remaining at 1 h, 1 μM [10]: 98%
- ED20 [3]: 13.3 µM
- ED50 [3]: 38.6 µM
- ED70 [3]: 73.9 µM
- ED90 [3]: 208.1 µM
- solubility at 90 min [11]: 125 µM
- IC20 [6]: 9.6 µM
- IC50 [6]: 22.4 µM
- IC70 [6]: 37.4 µM
- IC90 [6]: 85 µM
- half-life at 1 μM [12]: 1.9 min
- microsomal CLint at 1 μM [12]: 721 µL/min/mg
- remaining at 1 h, 1 μM [12]: 92%
- IC50 [13]: 8.54 µM
- IC50 [14]: 2.98 µM

Compound: C[N+]1(CC(=O)OC2CCCCCCCCCCC2)CCCCCC1.[I-] [MC-270017, 1-(2-(Cyclododecyloxy)-2-oxoethyl)-1-methylazepan-1 ium iodide]
- half-life at 1 μM ([7]; mouse plasma): 35.9 min
- IC50 [8]: > 10 µM
- IC20 [2]: 0.9 µM
- IC50 [2]: 2.3 µM
- IC70 [2]: 4.1 µM
- IC90 [2]: 10.1 µM
- remaining at 1 h, 1 μM [10]: 87%
- ED20 [3]: 10.6 µM
- ED50 [3]: 20.9 µM
- ED70 [3]: 31.6 µM
- ED90 [3]: 61.1 µM
- solubility at 90 min [11]: 140 µM
- IC20 [6]: 10.2 µM
- IC50 [6]: 17.5 µM
- IC70 [6]: 24.2 µM
- IC90 [6]: 40.8 µM
- half-life at 1 μM [12]: 1.2 min
- microsomal CLint at 1 μM [12]: 1200 µL/min/mg
- remaining at 1 h, 1 μM [12]: 95%
- IC50 [13]: 4.4 µM
- IC50 [14]: 1.7 µM

Compound: CC1(C)CC[N+](C)(CC(=O)OC2CCCCCCCCCCC2)CC1.[I-] [MC-270019, 1-(2-(Cyclododecyloxy)-2-oxoethyl)-1,4,4-trimethylpiperidin-1-ium iodide]
- half-life at 1 μM ([7]; mouse plasma): 19.6 min
- IC50 [8]: > 10 µM
- IC20 [2]: 1.3 µM
- IC50 [2]: 3.1 µM
- IC70 [2]: 5.2 µM
- IC90 [2]: 12.2 µM
- remaining at 1 h, 1 μM [10]: 84%
- ED20 [3]: 10.9 µM
- ED50 [3]: 24.6 µM
- ED70 [3]: 40.4 µM
- ED90 [3]: 89.1 µM
- solubility at 90 min [11]: 95.2 µM
- IC20 [6]: 6.9 µM
- IC50 [6]: 14.6 µM
- IC70 [6]: 23.1 µM
- IC90 [6]: 48.1 µM
- half-life at 1 μM [12]: 1.2 min
- microsomal CLint at 1 μM [12]: 1150 µL/min/mg
- remaining at 1 h, 1 μM [12]: 92%
- IC50 [13]: 9.93 µM
- IC50 [14]: 4.67 µM

Compound: C[N+]1(CC(=O)OC2CCCCCCCCCCC2)CCSCC1.[I-] [MC-270021, 4-(2-(Cyclododecyloxy)-2-oxoethyl)-4-methylthiomorpholin-4-ium iodide]
- half-life at 1 μM ([7]; mouse plasma): 118 min
- IC50 [8]: > 10 µM
- IC20 [2]: 4.2 µM
- IC50 [2]: 11.2 µM
- IC70 [2]: 20.3 µM
- IC90 [2]: 52.1 µM
- remaining at 1 h, 1 μM [10]: 88%
- solubility at 90 min [11]: 110 µM
- IC20 [6]: 4.9 µM
- IC50 [6]: 60.6 µM
- IC70 [6]: 282 µM
- IC90 [6]: 3270 µM
- half-life at 1 μM [12]: 1.3 min
- microsomal CLint at 1 μM [12]: 1070 µL/min/mg
- remaining at 1 h, 1 μM [12]: 85%
- IC50 [13]: 9.25 µM
- IC50 [14]: 3.92 µM

Compound: O=C(c1cc(Cc2n[nH]c(=O)c3ccccc23)ccc1F)N1CCN(C(=O)C2CC2)CC1 [Olaparib, reference compound]
- IC20 [2]: 0.7 µM
- IC50 [2]: 20.4 µM
- IC70 [2]: 163 µM
- IC90 [2]: 4450 µM
- ED20 [3]: 1.2 µM
- ED50 [3]: 7.4 µM
- ED70 [3]: 22.0 µM
- ED90 [3]: 125.8 µM
- effect on R1881-mediated AR transcriptional activity [4]: only weak inhibitory effects
- IC20 [6]: 0.9 µM
- IC50 [6]: 9.3 µM
- IC70 [6]: 39 µM
- IC90 [6]: 384 µM
- effect on PSA expression [1]: negligible inhibitory effect
- effect on AR transcriptional activity [15]: negligible inhibitory effect
- ED20 [16]: 7.3 µM
- ED50 [16]: 61.9 µM
- ED70 [16]: 228.7 µM
- ED90 [16]: 1835 µM

Compound: CNCc1ccc(-c2[nH]c3cc(F)cc4c3c2CCNC4=O)cc1 [Rucaparib, reference compound]
- IC50 [2]: 26.7 µM
- IC70 [2]: 52.6 µM
- IC90 [2]: 155 µM
- ED20 [3]: 0.9 µM
- ED50 [3]: 5.0 µM
- ED70 [3]: 14.8 µM
- ED90 [3]: 82.7 µM
- effect on R1881-mediated AR transcriptional activity [4]: only weak inhibitory effects
- IC20 [6]: 1 µM
- IC50 [6]: 7 µM
- IC70 [6]: 23.2 µM
- IC90 [6]: 157 µM

Compound: C[C@]1(c2nc3c(C(N)=O)cccc3[nH]2)CCCN1 [Veliparib, reference compound]
- IC20 [2]: 10.6 µM
- IC50 [2]: 55.6 µM
- IC70 [2]: 153 µM
- IC90 [2]: 768 µM
- ED20 [3]: 6.7 µM
- ED50 [3]: 36.7 µM
- ED70 [3]: 104.0 µM
- ED90 [3]: 547.2 µM
- effect on R1881-mediated AR transcriptional activity [4]: only weak inhibitory effects
- IC20 [6]: 9.7 µM
- IC50 [6]: 70.5 µM
- IC70 [6]: 237 µM
- IC90 [6]: 1630 µM

Compound: CCN(CC)CCOC(=O)c1ccc(N)cc1 [procaine, reference compound]
- stable in PBS ([7]; PBS pH 7.4, 1 μM, 60 min, 37°C, typical value): 100%
- degraded in plasma ([7]; mouse plasma, 1 μM, 60 min, 37°C, typical value): > 95%
